Experimental data: ChEMBL document CHEMBL1154621, “Structure-based design of DevR inhibitor active against nonreplicating Mycobacterium tuberculosis” (J Med Chem, 2009)
Active and inactive are the calls of the source. No cut-off for these calls is given here.

How the values were obtained:
[1] = system: Mycobacterium tuberculosis; assay: Antimycobacterial activity against 30 day old non-replicating dormant cultures of Mycobacterium tuberculosis H37Rv assessed as revival of bacterial viability exposed for 11 days measured after 30 days post exposure by resazurin reduction assay; format: functional, organism-based
Outline: (§1)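 Hypoxic cultures were pelleted at 11000g at the end of exposure (30 days if compound was given on day 0, 41 days if given on day 30). Washed and resuspended in 4 mL 7H9 with 5% OADC and 0.1% Tween-80. Grown aerobically at 190 rpm, 37 °C. Aliquots taken every 5 days; recovery read by resazurin reduction and OD595, scored 1-40 with day 0 = 1.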

[2] = system: Mycobacterium tuberculosis; assay: Antimycobacterial activity against 30 day old non-replicating dormant cultures of Mycobacterium tuberculosis H37Rv assessed as reduction of bacterial viability measured after 11 days by resazurin reduction assay; format: functional, organism-based
Outline: (§2)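 H37Rv grown in Dubos medium to OD595 ~0.4, diluted to OD595 0.003; 2 mL aliquots held static in sealed 4 mL tubes for 30 days until hypoxic. Compounds added to these dormant cultures for a further 11 days. Metronidazole and isoniazid were controls. Read by CFU plating of aliquots, then resazurin 0.02% plus Tween-80 20% injected, overnight incubation, resazurin reduction (HyRRA).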

[3] = molecular target: T1, DNA-binding transcriptional activator DevR/DosR (Mycobacterium tuberculosis, UniProt P9WMF9); assay: Inhibition of Mycobacterium tuberculosis phosphorylated DevR binding to fdxA promoter DNA after 10 mins by EMSA
Outline: (§3)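 N-terminal GST-tagged DevR was phosphorylated with acetyl phosphate; DevR~P (1 μM final) was preincubated 10 min at 30 °C with or without compound. ~2 ng 32P end-labelled fdxA promoter PCR probe was added and incubated 30 min on ice in binding buffer. Complexes resolved by gel electrophoresis.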

[4] = molecular target: T1, DNA-binding transcriptional activator DevR/DosR; assay: Inhibition of DevR region-dependent Rv3134c promoter activity in Mycobacterium tuberculosis H37Rv after 48 hrs by GFP reporter gene assay
Outline: (§4)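 H37Rv carrying DevR-regulated promoter-gfp plasmids, grown in Dubos/Tween/ADC medium to OD595 ~0.4 and diluted to OD ~0.05. Exposed to 2-fold serial compound dilutions from DMSO stocks for 48 h at 37 °C. Fluorescence corrected for vector and compound background. Percent inhibition = [1 - RFUcompound/RFUDMSO] × 100; mean ± SD of three experiments, each in triplicate wells.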

[5] = system: Mycobacterium tuberculosis; assay: Inhibition of constitutive sigA promoter activity in Mycobacterium tuberculosis H37Rv; format: functional, organism-based
Outline: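 Strains carrying Rv3134c or sigA promoter-gfp were grown in 7H9/Tween/ADC to OD595 ~0.40. Washed twice with PBS, resuspended in PBS (starved) or medium, and diluted to OD595 ~0.02. 1 mL aliquots incubated; 200 μL samples taken weekly to measure GFP fluorescence.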

[6] = molecular target: DNA-binding transcriptional activator DevR/DosR (Mycobacterium tuberculosis) (UniProt P9WMF9); assay: Inhibition of Mycobacterium tuberculosis phosphorylated DevR binding to fdxA promoter DNA at 500 uM after 10 mins by EMSA; outline: as §3
[7] = molecular target: DNA-binding transcriptional activator DevR/DosR (Mycobacterium tuberculosis) (UniProt P9WMF9); assay: Inhibition of DevR region-dependent Rv3134c promoter activity in Mycobacterium tuberculosis H37Rv at 250 uM after 48 hrs by GFP reporter gene assay; outline: as §4
[8] = molecular target: DNA-binding transcriptional activator DevR/DosR (Mycobacterium tuberculosis) (UniProt P9WMF9); assay: Inhibition of Mycobacterium tuberculosis phosphorylated DevR binding to fdxA promoter DNA at 250 uM after 10 mins by EMSA; outline: as §3
[9] = system: Mycobacterium tuberculosis; assay: Antimycobacterial activity against aerobic Mycobacterium tuberculosis H37Rv by resazurin reduction based REMA assay; format: functional, organism-based
Outline: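 Aerobic H37Rv exposed to compounds in triplicate cultures for 7 days. Then 0.02% resazurin and 20% Tween-80 added; after 48 h, blue-to-pink colour change read, with fluorescence at excitation 530 nm, emission 590 nm.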

[10] = system: Mycobacterium tuberculosis; assay: Antimycobacterial activity against hypoxic dormant cultures of Mycobacterium tuberculosis H37Rv assessed as reduction of bacterial viability at 131 ug/mL administered on day 0 into hypoxic tubes measured after 30 days by resazurin reduction assay; format: functional
Outline: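 H37Rv in Dubos medium at OD595 0.003; 2 mL aliquots in sealed 4 mL tubes held static, compound injected on day 0. Incubated until methylene blue decolorized (anaerobiosis, ~30 days). CFU plating of aliquots, then resazurin 0.02% and Tween-80 20% injected, overnight incubation, viability by resazurin reduction (HyRRA). DMSO control matched.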

[11] = molecular target: DNA-binding transcriptional activator DevR/DosR (Mycobacterium tuberculosis) (UniProt P9WMF9); assay: Inhibition of Mycobacterium tuberculosis phosphorylated DevR binding to fdxA promoter DNA added before DevR phosphorylation by EMSA
[12] = system: Mycobacterium tuberculosis; assay: Antimycobacterial activity against nutrient starvation-induced dormant Mycobacterium tuberculosis H37Rv expressing Rv3134c/sigA promoter driven GFP reporter genes; format: functional, organism-based
[13] = system: Mycobacterium tuberculosis; assay: Antimycobacterial activity against hypoxic dormant cultures of Mycobacterium tuberculosis H37Rv assessed as revival of bacterial viability at 131 ug/mL administered on day 0 into hypoxic tubes measured after 30 days under hypoxic conditions by resazurin reduction assay; format: functional, organism-based; outline: as §1
[14] = molecular target: DNA-binding transcriptional activator DevR/DosR (Mycobacterium tuberculosis) (UniProt P9WMF9); assay: Inhibition of Mycobacterium tuberculosis phosphorylated DevR binding to fdxA promoter DNA added after DevR phosphorylation by EMSA
[15] = molecular target: DNA-binding protein HupB (Mycobacterium tuberculosis (strain ATCC 25177 / H37Ra)) (UniProt A5U6Z7); assay: Inhibition of Mycobacterium tuberculosis HupB binding to fdxA promoter DNA at 500 uM by EMSA
Outline: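 Purified HupB protein incubated with compound, then ~2 ng 32P-labelled fdxA promoter probe added for 30 min on ice in binding buffer. Complexes resolved by gel shift electrophoresis against positive and negative controls.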

[16] = system: Mycobacterium tuberculosis; assay: Antimycobacterial activity against 30 day old non-replicating dormant cultures of Mycobacterium tuberculosis H37Rv assessed as reduction of bacterial viability at 131 ug/mL measured after 11 days by resazurin reduction assay; format: functional, organism-based; outline: as §2
[17] = molecular target: T1, DNA-binding transcriptional activator DevR/DosR; assay: Inhibition of DevR region-dependent hspX promoter activity in Mycobacterium tuberculosis H37Rv after 48 hrs by GFP reporter gene assay; outline: as §4
[18] = system: Mycobacterium tuberculosis; assay: Antimycobacterial activity against 30 day old non-replicating dormant cultures of Mycobacterium tuberculosis H37Rv assessed as revival of bacterial viability at 131 ug/mL exposed for 11 days measured after 30 days post exposure by resazurin reduction assay; format: functional, organism-based; outline: as §1
[19] = molecular target: T1, DNA-binding transcriptional activator DevR/DosR; assay: Inhibition of DevR region-dependent narK2 promoter activity in Mycobacterium tuberculosis H37Rv after 48 hrs by GFP reporter gene assay; outline: as §4

DNA-binding transcriptional activator DevR/DosR (Mycobacterium tuberculosis), sequence (P9WMF9 whole entry): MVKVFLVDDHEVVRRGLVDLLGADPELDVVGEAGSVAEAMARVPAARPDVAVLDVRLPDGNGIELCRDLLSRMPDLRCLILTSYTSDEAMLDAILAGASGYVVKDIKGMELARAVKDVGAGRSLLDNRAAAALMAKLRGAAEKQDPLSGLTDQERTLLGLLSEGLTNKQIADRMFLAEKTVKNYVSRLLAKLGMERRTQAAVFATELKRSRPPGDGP
T1 sequence (P9WMF9 whole entry): as above
DNA-binding protein HupB (Mycobacterium tuberculosis (strain ATCC 25177 / H37Ra)), sequence (A5U6Z7 whole entry): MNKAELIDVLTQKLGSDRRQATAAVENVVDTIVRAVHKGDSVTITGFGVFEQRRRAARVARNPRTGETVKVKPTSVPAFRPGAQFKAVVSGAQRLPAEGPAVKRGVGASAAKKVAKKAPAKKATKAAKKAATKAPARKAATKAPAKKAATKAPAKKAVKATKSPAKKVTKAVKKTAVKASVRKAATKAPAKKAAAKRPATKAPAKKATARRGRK

**Q.** Which Activity [1] does the source give for `Cc1ncc([N+](=O)[O-])n1CCO` here?
**A.** Active

**Q.** And the Activity [2]?
**A.** Active

**Q.** For `Cc1cc(=O)[nH]c2sc(C(=O)c3ccc(Br)cc3)c(N)c12`, which IC50 [3] is on record?
**A.** Not Active

**Q.** What about the IC50 [4] of the same molecule?
**A.** Not Active

**Q.** With `O=c1[nH]cc(/N=C/c2cc([N+](=O)[O-])ccc2O)c(=O)[nH]1` as the molecule, how does the IC50 [3] read?
**A.** Not Active

**Q.** And the IC50 [4]?
**A.** Not Active

**Q.** How did the IC50 ([3]; read-out: IC50 (converted)) turn out when `C=CCc1cc(/C=C2\NC(=O)N(c3ccccc3F)C2=O)cc(OCC)c1O` was run?
**A.** 259 µM

**Q.** What about the Activity [5] of the same molecule?
**A.** Active

**Q.** What about the inhibition [6] of the same molecule?
**A.** 100%

**Q.** And the IC50 ([4]; read-out: IC50 (converted))?
**A.** 311 µM

**Q.** What about the inhibition [7] of the same molecule?
**A.** 30%

**Q.** With `COc1cc(NC(=O)c2cc3ccccc3o2)ccc1NC(=O)c1ccccc1Cl` as the molecule, how does the IC50 ([3]; read-out: IC50 (converted)) read?
**A.** 200 µM

**Q.** What about the Activity [5] of the same molecule?
**A.** Active

**Q.** What about the IC50 ([4]; read-out: IC50 (converted)) of the same molecule?
**A.** 300 µM

**Q.** What about the inhibition [7] of the same molecule?
**A.** 30%

**Q.** What about the Activity [8] of the same molecule?
**A.** Active

**Q.** How did the Activity [1] turn out when `NNC(=O)c1ccncc1` was run?
**A.** inactive

**Q.** And the Activity [2]?
**A.** inactive

**Q.** `COc1cc(NC(=O)c2ccc(-c3cc4ccccc4oc3=O)cc2)ccc1NC(=O)c1ccccc1Cl` was tested. Which Activity [9] did it give?
**A.** inactive

**Q.** What about the Activity [10] of the same molecule?
**A.** >99%

**Q.** What about the IC50 ([3]; read-out: IC50 (converted)) of the same molecule?
**A.** < 49.9 µM

**Q.** What about the Activity [11] of the same molecule?
**A.** Active

**Q.** What about the Activity [12] of the same molecule?
**A.** inactive

**Q.** And the Activity [13]?
**A.** Active

**Q.** What about the Activity [14] of the same molecule?
**A.** Active

**Q.** What about the Activity [15] of the same molecule?
**A.** inactive

**Q.** And the Activity [16]?
**A.** inactive

**Q.** What about the Activity [5] of the same molecule?
**A.** inactive

**Q.** What about the IC50 [17] of the same molecule?
**A.** < 125 µM

**Q.** And the IC50 ([4]; read-out: IC50 (converted))?
**A.** 125 µM

**Q.** And the inhibition [7]?
**A.** 50%

**Q.** What about the Activity [18] of the same molecule?
**A.** inactive

**Q.** What about the IC50 [19] of the same molecule?
**A.** < 125 µM

**Q.** What about the Activity [8] of the same molecule?
**A.** Active

**Q.** How did the IC50 [3] turn out when `COC(=O)c1ccc(Cl)c(NC(=O)c2ccc(CN3CCOCC3)cc2)c1` was run?
**A.** Not Active

**Q.** And the IC50 [4]?
**A.** Not Active

**Q.** With `COc1cc(Br)cc(/C=C2/SC(Nc3cccc(C(=O)O)c3)=NC2=O)c1O` as the molecule, how does the IC50 [3] read?
**A.** Not Active

**Q.** And the IC50 [4]?
**A.** Not Active

**Q.** How did the IC50 [3] turn out when `Nc1nc2c(nc(Br)n2[C@H]2O[C@H](CO)[C@@H](O)[C@@H]2O)c(=O)[nH]1` was run?
**A.** Not Active

**Q.** And the IC50 [4]?
**A.** Not Active

**Q.** `COc1cc(NC(=O)CCc2ccc(OCc3ccc(Cl)cc3)c(OC)c2)c(OC)cc1Cl` was tested. Which IC50 ([3]; read-out: IC50 (converted)) did it give?
**A.** 295 µM

**Q.** And the Activity [5]?
**A.** Active

**Q.** What about the IC50 ([4]; read-out: IC50 (converted)) of the same molecule?
**A.** 249 µM

**Q.** What about the inhibition [7] of the same molecule?
**A.** 50%

**Q.** And the Activity [8]?
**A.** Active

**Q.** What does the source list for `COc1cc(C(=O)NCC(=O)NN)cc(OC)c1OC`?
**A.** IC50 [3]: Not Active; IC50 [4]: Not Active

**Q.** What does the source list for `O=C(NCc1ccccc1)c1ccccc1NS(=O)(=O)c1ccc2c(c1)OCCO2`?
**A.** IC50 [3]: Not Active; IC50 [4]: Not Active
